# Mdm2 MdmX PPI = inhibitors of human Mdm2/MdmX interaction | AID 485346 | SaOS-2 split-luciferase Mdm2/MdmX complementation, luminescence | actives 3% (n = 330,000) | inhibition, % at 8 µM;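 active = inhibition of at least 50% at 8 µM in the primary screen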
# Target sequence (O15151 whole entry, looked up): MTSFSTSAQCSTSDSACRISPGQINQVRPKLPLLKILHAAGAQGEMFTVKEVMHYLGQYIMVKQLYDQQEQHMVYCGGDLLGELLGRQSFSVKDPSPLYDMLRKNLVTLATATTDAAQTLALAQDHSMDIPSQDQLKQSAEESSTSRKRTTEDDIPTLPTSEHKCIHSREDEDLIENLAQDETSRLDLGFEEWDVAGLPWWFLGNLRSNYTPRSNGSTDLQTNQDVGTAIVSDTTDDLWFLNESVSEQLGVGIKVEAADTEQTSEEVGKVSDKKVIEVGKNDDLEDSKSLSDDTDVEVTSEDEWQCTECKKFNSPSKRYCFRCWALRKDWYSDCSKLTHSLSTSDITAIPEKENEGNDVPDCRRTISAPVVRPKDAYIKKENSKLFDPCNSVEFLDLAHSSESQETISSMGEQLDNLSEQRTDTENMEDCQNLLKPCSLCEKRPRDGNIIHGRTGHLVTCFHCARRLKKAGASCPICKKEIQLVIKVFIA
# Target sequence (Q00987 whole entry, looked up): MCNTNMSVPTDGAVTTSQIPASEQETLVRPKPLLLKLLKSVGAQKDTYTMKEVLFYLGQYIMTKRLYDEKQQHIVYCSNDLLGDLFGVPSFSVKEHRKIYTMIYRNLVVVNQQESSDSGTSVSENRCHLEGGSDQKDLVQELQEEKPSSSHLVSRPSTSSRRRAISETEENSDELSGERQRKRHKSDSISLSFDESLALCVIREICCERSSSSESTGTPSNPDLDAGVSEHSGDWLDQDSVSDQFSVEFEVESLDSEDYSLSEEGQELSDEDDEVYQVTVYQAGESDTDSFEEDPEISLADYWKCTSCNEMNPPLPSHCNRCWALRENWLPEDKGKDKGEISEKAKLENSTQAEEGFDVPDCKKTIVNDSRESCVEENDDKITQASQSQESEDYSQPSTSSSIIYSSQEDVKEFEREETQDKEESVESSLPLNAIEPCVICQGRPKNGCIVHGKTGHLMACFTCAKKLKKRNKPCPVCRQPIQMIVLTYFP
# NLRP3 yeast inh = NALP3 inhibition in yeast; Yeast reconstituted NLRP3/ASC/caspase-1, beta-gal luminescence, 24 h; inhibition, % at 10 µM; actives 0.39% (n = 330,000);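 active = inhibition of 50% or more; inactive = inhibition below 50%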;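 also: plate controls were induced DMSO wells for no effect and uninduced yeast grown without galactose for full effect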
# CSC inhib = blocks cancer stem cells; cancer stem cell-like cells viability, luminescence; inhibition, % at 7.5 µM; actives 1.1% (n = 300,000); in the data active = inhibition above about 75%; inconclusive = no clear call, values can overlap the other calls; tested in HMLE shEcad cells
# Beta cell apopt = beta cell apoptosis inhibition. INS-1E cytokine-induced death, ATP luminescence, 48 h; percent of positive-control rescue, neutral wells zero. protection from apoptosis, % (no concentration beside the values). actives 0.8% (n = 300,000);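 active = Every replicate reaches about 75%, or at least half do and their mean reaches it too, limit read from the data; inconclusive = At least half of replicates reach the limit but their mean does not; inactive = Under half of replicates reach the limit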;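 also: 0% = cytokine-treated negative control wells and 100% = positive control rescue; higher means more ATP so stronger rescue from cytokine killing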
# Calb FLC = affects C. albicans growth with fluconazole | C. albicans CaCi-2 (fluconazole-resistant clinical isolate) + fluconazole, Alamar Blue growth, 48 h | growth inhibition, % (no concentration beside the values) | actives 0.57% (n = 300,000);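 active = growth inhibition above about 58% in most replicates, limit read from the data, passing the limit was not always enough; inconclusive = exactly half the replicates above a set limit; inactive = most replicates below a set limit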;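 also: all wells also contain fluconazole at 8 µg/ml as a sub-toxic cotreatment; 0% = median of DMSO wells and 100% = median of geldanamycin control wells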
# T cruzi repl = T. cruzi replication inhibition. T. cruzi beta-gal in NIH3T3, luminescence, 90 h. inhibition, % (concentration not given with the values). actives 1.4% (n = 300,000);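 active = mean inhibition across valid replicates above about 55%, limit read from the data; inconclusive = mean below that limit but half or more replicates reach it; inactive = mean below it, under half of replicates reach it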;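 also: signal also drops with host cell toxicity which is not excluded here; 0% = plate median of DMSO wells and 100% = zero luminescence signal; higher percent means less beta-gal luminescence so fewer parasites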
#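 Incubation – ≥90 h infection period, 3 h prior cell attachment · System – NIH/3T3 fibroblasts plus reporter T. cruzi · Doses – compound pinned at 50 nL/well, DMSO · Read-out basis – percent inhibition of parasite-derived β-gal signal · Signal – luminescent β-galactosidase signal after 60 min lysis · Also added – 5000 T. cruzi trypomastigotes/well · Medium – Low-serum DMEM with 2% FBS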
# Mdm2 MdmX conf = human Mdm2/MdmX binding inhibition, confirmed. inhibition, % at 8 µM. shares compounds with Mdm2 MdmX PPI. AID 489028. actives 55% (n = 10,000). luminescent assay; in the data active = inhibition above about 40%
# FLuc counter = inhibits full-length luciferase, flagging false Mdm2/MdmX hits. shares compounds with Mdm2 MdmX PPI. SaOS-2 full-length luciferase counterscreen, luminescence. inhibition, % at 8 µM. actives 77% (n = 6,200). AID 504607;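 active = mean inhibition at 8 µM reaching about 37%, which flags the compound as non-specific, limit read from the data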;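 also: p53-null SaOS-2 cells with luciferase driven by a doxycycline-inducible promoter; compound on cells about two nights before reading with doxycycline added after day one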
# Starred values were filed as active, the others as inactive; u = inconclusive; x = no result given. Sampled rows, rich in hits. Any-hit rate of the full collection: about 5.3%.
SMILES,Mdm2 MdmX PPI,NLRP3 yeast inh,CSC inhib,Beta cell apopt,Calb FLC,T cruzi repl,Mdm2 MdmX conf,FLuc counter
Cc1ccc(-n2nc(C)c(NC(=O)CCl)c2C)cc1C,76*,11,12,3,0,-22,88*,34
O=[N+]([O-])c1cccnc1N1CCC(c2cc(-c3ccc(Cl)cc3)n[nH]2)CC1,54*,19,101*,3,0,46,1,x
C#CCOCCOCCOCCNc1nc(N2CCN(C(=O)CCCCCCCCCCNC(=O)Cn3cc(CCCCCN)nn3)CC2)nc(N2CCN(C(=O)CCCCCCCCCCNC(=O)[C@H]([C@@H](C)CC)n3cc(CCCCCN)nn3)CC2)n1,100*,27,-10,39,x,x,21,x
CC(/C=C1\SC(=S)N(CCCC(=O)Nc2ccc(C(=O)O)c(O)c2)C1=O)=C\c1ccccc1,x,x,22,1,14,5,x,x
CCN(C(=O)COC(=O)c1c2c(nc3ccccc13)/C(=C/c1ccccc1)CC(C)C2)C1CCS(=O)(=O)C1 (centres undefined),53*,23,1,-3,u,44,52*,55*
CCN(CC)C(=O)c1ccc(C)c(Br)c1,8,28,-13,-6,11,-13,x,x
Cc1cccc(CCN=c2c([N+](=O)[O-])nn(-c3ccccc3)n2O)c1,17,14,-3,9,33,43,x,x
Cc1ccc(NC(=S)N=Nc2c(O)n(C)c3ccc(S(=O)(=O)N4CCOCC4)cc23)cc1C,52*,17,2,x,0,37,41*,48*
O=[N+]([O-])c1nn(-c2ccccc2)n(O)c1=NCc1ccc2c(c1)OCO2,6,0,x,x,8,42,x,x
Cc1cccc(NC(=O)C(=O)NNC(=O)c2ccc(C(C)(C)C)cc2)c1,-2,12,8,6,u,4,x,x
CN(C)S(=O)(=O)N1CCC(Oc2cccc(C(=O)NCCC3=CCCCC3)c2)CC1,27,16,3,15,-2,13,x,x
Cc1cccc(N2CCN(C(=O)c3cn(C)c(=O)c4c3c3ccccc3n4C)CC2)c1C,59*,-1,60,-16,57*,51,45*,64*
Cc1ccc2oc(=O)c3cnn(CC(=O)N4CCc5ccccc5C4)c3c2c1,-7,13,-18,-2,5,-2,x,x
CC(C)NC(=O)COC(=O)c1cncc(Br)c1,-1,18,x,-3,22,-3,x,x
CC1CCN(CCC(=O)NN)CC1,9,-9,6,1,-15,-1,x,x
CCCOc1ccc2c(c1)C(=NN=C(N)N)c1cc(OCCC)ccc1-2,96*,28,112*,8,10,39,34,x
COc1ccc(Cl)cc1NS(=O)(=O)c1cccc2cccnc12,14,15,-6,-7,3,6,x,x
O=C1CCCN1c1ccc(S(=O)(=O)Nc2ccc3c(c2)OCCO3)cc1,68*,-9,42,20,3,-10,69*,61*
O=C(CCCCCCN1C(=O)c2ccccc2C1=O)NC1CCCCC1,-13,25,-14,-9,1,9,x,x
CCN(CC)S(=O)(=O)c1cc(NC(=O)C(C)OC(=O)c2[nH]c(C)c(C(C)=O)c2C)ccc1C (centres undefined),51*,2,-7,17,4,22,41*,43*
CCc1ccc(OCC(O)CN2CCC(CN3C(=O)c4cccc5cccc(c45)C3=O)CC2)cc1 (centres undefined),77*,17,45,1,-11,56*,33,61*
O=C(c1ccccn1)C1CCCN(Cc2cn[nH]c2-c2cc3ccccc3o2)C1 (centres undefined),5,11,x,-3,-24,49,x,x
CCN(CC)CCSc1nnc2c3ccccc3n(CCc3ccccc3)c2n1,-2,15,36,18,8,33,x,x
CC(C)n1c(/C=C/[C@H](O)C[C@H](O)CC(=O)O)c(-c2ccc(F)cc2)c2ccccc21,50*,20,x,27,x,x,46*,79*
CC(C)CCNC(=O)C(c1ccncc1)N(Cc1cccs1)C(=O)Cn1nnc(-c2ccc(F)cc2)n1 (centres undefined),68*,13,-12,33,-7,12,60*,26
SMILES,Mdm2 MdmX PPI,NLRP3 yeast inh,CSC inhib,Beta cell apopt,Calb FLC,T cruzi repl,Mdm2 MdmX conf,FLuc counter
COc1cccc(CCN2CCC(CNS(=O)(=O)c3cc(-c4cc(C)no4)ccc3OC)CC2)c1,50*,9,16,-3,14,22,50*,72*
CCc1nc2ccccc2c(C(=O)OCC(=O)Nc2cccc(S(=O)(=O)N3CCOCC3)c2)c1C,66*,17,3,0,-3,-21,75*,45*
COc1cccc(NC(=O)Nc2cc(Cl)ccc2C)c1,21,8,2,6,-23,15,x,x
N#Cc1c(N2CCN(C(=O)c3ccccc3)CC2)nc(-c2ccccc2)c2c1CCCC2,25,11,72,3,-5,23,x,x
CC1CCN(S(=O)(=O)c2ccc3c(c2)C(=NO)c2cc(S(=O)(=O)N4CCC(C)CC4)ccc2-3)CC1,100*,0,113*,104*,x,x,100*,0
O=C(Nc1cc(Cl)ccc1O)c1snnc1-c1ccccc1,93*,16,47,37,61,4,58*,23
Cc1cccc2c1-c1sc(C(=O)N3CCCCC3)cc1CO2,-149,28,x,3,14,22,x,x
COc1ccc(OC)c(N2C(=O)CC(C(C)c3ccccc3)C2=O)c1 (centres undefined),17,4,7,-8,4,8,x,x
CC(C)c1nnc(NC(=O)CCS(=O)(=O)c2nc(-c3cccs3)cc(C(F)(F)F)n2)s1,95*,19,45,-4,3,-18,44*,63*
COc1nc(-c2ccc(Cl)cc2)ccc1-c1noc(-c2ccco2)n1,54*,-9,-10,-1,14,-9,-9,x
COc1ccc(-c2nnc(SCC(=O)Nc3sc4c(c3C#N)CCCC4)n2-c2ccccc2)cc1,78*,8,x,x,-5,-15,0,x
c1ccc(Nc2c3c(nc4ccccc24)CCC3)cc1,-5,-3,-7,16,42,32,x,x
CCCN(C(=O)C(=O)Nc1ccc2nc3n(c(=O)c2c1)CCCCC3)c1ccc(OCC)cc1,11,-10,-18,11,19,-2,x,x
CCN(C(=O)c1cc2c(=O)[nH]c3ccc(C)cc3c2s1)c1cccc(C)c1,50,-8,31,10,13,56*,52*,64*
CC1(C)c2[nH]c3ccccc3c2C[C@H]2C(=O)N(Cc3ccc(F)cc3)C(=O)N21,-12,20,3,5,24,18,x,x
CC(C)CC(NC(=O)c1ccc(Cl)cc1)C(=O)OCC(=O)c1ccc2c(c1)NC(=O)CO2 (centres undefined),95*,8,43,68,0,-10,94*,17
Cc1ccc(/C=N/NC(=O)c2c(-c3ccccc3)noc2C)c(O)c1,65*,22,51,93*,112*,5,62*,31
CC(CC(=O)Nc1cccc(S(=O)(=O)N2CCCCC2)c1)c1ccccc1 (centres undefined),9,10,-5,-4,x,x,x,x

# High-throughput results deposited in PubChem BioAssay by several laboratories.
